Experimental data from ChEMBL document CHEMBL4396890, “Synthesis, Biological Evaluation, Structure-Activity Relationship, and Mechanism of Action Studies of Quinoline-Metronidazole Derivatives Against Experimental Visceral Leishmaniasis” (J Med Chem, 2019).
The source made the active and inactive calls. The calls are words filed in the database; no cut-off is given here.

Experiments:
[1] = test system: Leishmania donovani; test: Antileishmanial activity against Leishmania donovani MHOM/IN/80/Dd8 promastigotes harboring luciferase reporter gene at 25 uM after 48 hrs by Steady-Glo luminescence assay relative to control; assay type: functional; details: for inhibition at 25 µM: MHOM/IN/80/Dd8, 48 h
In short: (§1)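 Luciferase-expressing L. donovani Dd8 promastigotes were grown at 24 °C in M199 with 10% heat-inactivated FBS and G418 20 μg/mL. They were treated at varied concentrations for 24 and 48 h, and inhibition was read as relative luminescence units versus untreated control. IC50 was from dose–response; screening values are mean ± SD of at least three experiments in duplicate.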

[2] = test system: Leishmania donovani; test: Antileishmanial activity against Leishmania donovani MHOM/IN/80/Dd8 amastigotes harboring luciferase reporter gene infected in mouse J774 cells at 50 uM after 48 hrs by Steady-Glo luminescence assay relative to control; assay type: functional; details: for inhibition at 50 µM: MHOM/IN/80/Dd8, J774, 48 h
In short: (§2)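 Infection of J774 macrophages with L. donovani Dd8 promastigotes at a 1:8 cell:parasite ratio. Compounds were diluted 2-fold in RPMI over 3.125–100 μM final and applied for 48 h. Amastigote inhibition was read by luciferase (RLU) or by Giemsa count of amastigotes per 100 macrophages. IC50 was from dose–response; n = 3 independent experiments done in replicate.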

[3] = test system: Leishmania donovani; test: Antileishmanial activity against Leishmania donovani MHOM/IN/80/Dd8 amastigotes harboring luciferase reporter gene infected in mouse J774 cells at 25 uM after 48 hrs by Steady-Glo luminescence assay relative to control; assay type: functional; details: for inhibition at 25 µM: MHOM/IN/80/Dd8, J774, 48 h; in short: as §2
[4] = test system: Leishmania donovani; test: Antileishmanial activity against Leishmania donovani MHOM/IN/80/Dd8 promastigotes harboring luciferase reporter gene at 50 uM after 48 hrs by Steady-Glo luminescence assay relative to control; assay type: functional; details: for inhibition at 50 µM: MHOM/IN/80/Dd8, 48 h; in short: as §1
[5] = Toxicity in BALB/c mouse infected with Leishmania donovani MHOM/IN/80/Dd8 promastigotes assessed as reduction in body weight at 12.5 to 200 mg/kg, ip administered once daily for 5 days measured up to 7 days post dose; assay type: organism-based; details: in vivo
In short: (§3)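 BALB/c mice (20 ± 2 g) were infected by tail-vein injection of 2 × 10^7 stationary-phase promastigotes. At day 15 they received ip doses in 8% DMSO/PBS for 5 consecutive days and were killed at day 7 post-treatment. Survival, general health and body weight were monitored; 5 mice per group.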

[6] = Toxicity in BALB/c mouse infected with Leishmania donovani MHOM/IN/80/Dd8 promastigotes assessed as death at 50 mg/kg, ip administered once daily for 5 days measured up to 7 days post dose; assay type: organism-based; details: in vivo; in short: as §3
[7] = test system: Leishmania donovani; test: Antileishmanial activity against Leishmania donovani MHOM/IN/80/Dd8 promastigotes infected in BALB/c mouse assessed as reduction in parasite load in liver at 50 mg/kg, ip administered once daily for 5 days measured 7 days post dose by giemsa staining-based assay relative to control; assay type: functional; design: scale not given: the % may be the effect or the level left
In short: (§4)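 Hamster-passaged strain was transformed to promastigotes. Stationary-phase cells (2 × 10^7 in 0.2 mL PBS) were injected into the tail vein of BALB/c mice. From day 15 post-infection, mice received compound ip in 8% DMSO in PBS for 5 consecutive days, 5 mice per group. Mice were killed day 7 post-treatment. Liver and spleen burden was read from Giemsa-stained stamp smears as LDU.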

[8] = Toxicity in BALB/c mouse infected with Leishmania donovani MHOM/IN/80/Dd8 promastigotes assessed as reduction in body weight at 50 mg/kg, ip administered once daily for 5 days measured up to 7 days post dose; assay type: organism-based; details: in vivo; in short: as §3
[9] = Toxicity in BALB/c mouse infected with Leishmania donovani MHOM/IN/80/Dd8 promastigotes assessed as death at 12.5 to 200 mg/kg, ip administered once daily for 5 days measured up to 7 days post dose; assay type: organism-based; details: in vivo; in short: as §3
[10] = Toxicity in BALB/c mouse infected with Leishmania donovani MHOM/IN/80/Dd8 promastigotes assessed as death at 25 mg/kg, po administered once daily for 5 days measured up to 7 days post dose; assay type: organism-based; details: in vivo
In short: (§5)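 BALB/c mice (20 ± 2 g) were infected by tail-vein injection of 2 × 10^7 stationary-phase promastigotes. From day 15 they were given miltefosine 25 mg/kg orally, suspended in triple-distilled water, daily for 5 days, and killed at day 7 post-treatment. Survival, health and body weight were monitored; 5 mice per group.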

[11] = test system: Leishmania donovani; test: Antileishmanial activity against Leishmania donovani MHOM/IN/80/Dd8 promastigotes infected in BALB/c mouse assessed as reduction in parasite load in spleen at 50 mg/kg, ip administered once daily for 5 days measured 7 days post dose by giemsa staining-based assay relative to control; assay type: functional; design: scale not given: the % may be the effect or the level left; in short: as §4
[12] = Toxicity in BALB/c mouse infected with Leishmania donovani MHOM/IN/80/Dd8 promastigotes assessed as effect on health at 50 mg/kg, ip administered once daily for 5 days measured up to 7 days post dose; assay type: organism-based; details: in vivo; in short: as §3
[13] = Toxicity in BALB/c mouse infected with Leishmania donovani MHOM/IN/80/Dd8 promastigotes assessed as effect on health at 12.5 to 200 mg/kg, ip administered once daily for 5 days measured up to 7 days post dose; assay type: organism-based; details: in vivo; in short: as §3
[14] = Toxicity in BALB/c mouse infected with Leishmania donovani MHOM/IN/80/Dd8 promastigotes assessed as effect on health at 25 mg/kg, po administered once daily for 5 days measured up to 7 days post dose; assay type: organism-based; details: in vivo; in short: as §5
[15] = Toxicity in BALB/c mouse infected with Leishmania donovani MHOM/IN/80/Dd8 promastigotes assessed as reduction in body weight at 25 mg/kg, po administered once daily for 5 days measured up to 7 days post dose; assay type: organism-based; details: in vivo; in short: as §5
[16] = test system: Leishmania donovani; test: Induction of mitochondrial potential loss in Leishmania donovani MHOM/IN/80/Dd8 promastigotes assessed as shift in red to green fluorescence at 50 uM by JC1 dye-based flow cytometry (reference value: 7.37%); assay type: functional
[17] = test system: Leishmania donovani; test: Antileishmanial activity against Leishmania donovani MHOM/IN/80/Dd8 amastigotes harboring luciferase reporter gene infected in mouse J774 cells after 48 hrs by Steady-Glo luminescence assay; assay type: functional, organism-based; details: MHOM/IN/80/Dd8, J774, 48 h; in short: as §2
[18] = Selectivity index, ratio of CC50 for […] Vero cells to IC50 for antileishmanial activity against Leishmania donovani MHOM/IN/80/Dd8 harboring luciferase reporter gene; assay type: toxicity
In short: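 J774 macrophages and Vero cells were exposed to 12.5–400 μM for 48 h, with viability by MTT. CC50 was derived, and SI was calculated as CC50 divided by anti-amastigote IC50 in each cell type.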

[19] = test system: Leishmania donovani; test: Antileishmanial activity against Leishmania donovani MHOM/IN/80/Dd8 promastigotes infected in BALB/c mouse assessed as reduction in parasite load in liver at 25 mg/kg, po administered once daily for 5 days measured 7 days post dose by giemsa staining-based assay relative to control; assay type: functional; design: scale not given: the % may be the effect or the level left
In short: (§6)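 Reference-drug arm of the same infection model (BALB/c mice, 15-day infection, 2 × 10^7 promastigotes iv). Drug was suspended in triple distilled water and given orally at 25 mg/kg/day for 5 days, 5 mice per group. Hepatic and splenic burden was taken at day 7 post-treatment by Giemsa stamp smears, as LDU.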

[20] = test system: Leishmania donovani; test: Antileishmanial activity against Leishmania donovani MHOM/IN/80/Dd8 amastigotes harboring luciferase reporter gene infected in mouse J774 cells after 48 hrs by Giemsa staining-based microscopic assay; assay type: functional, organism-based; details: MHOM/IN/80/Dd8, J774, 48 h; in short: as §2
[21] = test system: Leishmania donovani; test: Antileishmanial activity against Leishmania donovani MHOM/IN/80/Dd8 promastigotes infected in BALB/c mouse assessed as reduction in parasite load in spleen at 25 mg/kg, po administered once daily for 5 days measured 7 days post dose by giemsa staining-based assay relative to control; assay type: functional; design: scale not given: the % may be the effect or the level left; in short: as §6
[22] = Selectivity index, ratio of CC50 for mouse J774 cells to IC50 for antileishmanial activity against Leishmania donovani MHOM/IN/80/Dd8 harboring luciferase reporter gene

| SMILES | inhibition at 25 µM [1] | inhibition at 50 µM [2] | inhibition at 25 µM [3] | inhibition at 50 µM [4] | also measured |
| --- | --- | --- | --- | --- | --- |
| Cc1ncc([N+](=O)[O-])n1CCOc1ccc(-c2cc(-c3ccccc3F)c3cc(Cl)ccc3n2)cc1 | 34.4% | 63.6% | 23.4% | 59.1% |  |
| Cc1ncc([N+](=O)[O-])n1CCOc1ccc(-c2cc(-c3ccccc3Cl)c3cc(Cl)ccc3n2)cc1 | 38.2% | 27.2% | 12.1% | 61.7% |  |
| Cc1ncc([N+](=O)[O-])n1CCOc1cccc(-c2cc(-c3ccccc3)c3cc([N+](=O)[O-])ccc3n2)c1 |  | 10.4% |  |  | inhibition [1]: inactive; inhibition [3]: inactive; inhibition [4]: inactive |
| Cc1ncc([N+](=O)[O-])n1CCOc1ccc(-c2cc(-c3ccccc3)c3ccccc3n2)cc1 | 78.2% | 67.7% | 45.3% | 93.2% |  |
| Cc1ncc([N+](=O)[O-])n1CCO [METRONIDAZOLE] | 41.3% | 68.1% | 31.2% | 62.2% | Activity [5]: Non-Toxic; Activity [6]: Non-Toxic; Activity [7]: 40.8%; Activity [8]: Non-Toxic; Activity [9]: Non-Toxic; Activity [10]: Non-Toxic; Activity [11]: 36.6%; Activity [12]: Non-Toxic; Activity [13]: Non-Toxic; Activity [14]: Non-Toxic; Activity [15]: Non-Toxic |
| Cc1ncc([N+](=O)[O-])n1CCOc1ccc(-c2cc(-c3ccccc3)c3cc(Cl)ccc3n2)cc1 | 45.3% | 64.4% | 34.2% | 65.8% |  |
| Cc1ncc([N+](=O)[O-])n1CCOc1cccc(-c2cc(-c3ccccc3)c3ccccc3n2)c1 | 43% | 66.4% | 31.2% | 63% |  |
| Cc1ncc([N+](=O)[O-])n1CCOc1cccc(-c2cc(-c3ccccc3)c3cc(Br)ccc3n2)c1 | 30.2% | 65.3% | 29.5% | 60.8% |  |
| Cc1ncc([N+](=O)[O-])n1CCOc1cccc(-c2cc(-c3ccccc3F)c3cc(Cl)ccc3n2)c1 |  | 12.1% |  |  | inhibition [1]: inactive; inhibition [3]: inactive; inhibition [4]: inactive |
| N#CC(C#N)=NNc1cccc(Cl)c1 [CARBONYL CYANIDE M-CHLOROPHENYLHYDRAZONE] |  |  |  |  | Activity [16]: 95.49% |
| c1ccc2ncccc2c1 [QUINOLINE] | 42.4% | 83.6% | 64.5% | 80.2% | Activity [5]: Non-Toxic; Activity [6]: Non-Toxic; Activity [7]: 58.2%; Activity [8]: Non-Toxic; Activity [9]: Non-Toxic; Activity [10]: Non-Toxic; Activity [11]: 55.2%; Activity [12]: Non-Toxic; Activity [13]: Non-Toxic; Activity [14]: Non-Toxic; Activity [15]: Non-Toxic |
| CCCCCCCCCCCCCCCCOP(=O)([O-])OCC[N+](C)(C)C [MILTEFOSINE] | 97.2% | 99.2% | 98.3% | 99.5% | IC50 [17]: 9.59 µM; selectivity ratio [18]: 5.3; Activity [10]: Non-Toxic; Activity [19]: >98%; IC50 [20]: 9.59 µM; Activity [14]: Non-Toxic; Activity [21]: >98%; Activity [15]: Non-Toxic; selectivity ratio [22]: 5.8 |
| Cc1ncc([N+](=O)[O-])n1CCOc1cccc(-c2cc(-c3ccccc3)c3cc(Cl)ccc3n2)c1 | 41.2% | 59.2% | 38.2% | 58.2% |  |
| Cc1ncc([N+](=O)[O-])n1CCOc1cccc(-c2cc(-c3ccccc3Cl)c3cc(Cl)ccc3n2)c1 | 12.3% |  |  | 26% | inhibition [2]: inactive; inhibition [3]: inactive |
| Cc1ncc([N+](=O)[O-])n1CCOc1ccc(-c2cc(-c3ccccc3)c3ccc(Br)cc3n2)cc1 | 41.3% | 60.3% | 33.8% | 63.9% |  |
